# pIC50, pKi: −log10 of the molar value. The source made the active and inactive calls. The rule behind the calls is not given here.
# Experiments:
# [1] = Chemical stability in aqueous solution assessed as compound decomposition after 30 mins; format: physicochemical; conditions: buffer, 0.5 h
# [2] = Inhibition of Escherichia coli N5-CAIR synthetase using variable amounts of 5-aminoimidazole ribonucleotide or ATP by ATPase assay
# Procedure, shortened: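 E. coli enzyme (168 ng) in 1 mL cuvette, 50 mM HEPES pH 7.5, 20 mM KCl, 6.0 mM MgCl2, 1.0 mM NaHCO3, PK/LDH coupling (0.2 mM NADH, 2.0 mM PEP, 4 U PK, 17 U LDH). Preincubated with ATP 3 min at 37 °C. ATP fixed 1.1 mM with AIR 5–250 μM, or AIR fixed 100 μM with ATP 5–250 μM. Start with AIR plus inhibitor (0–50 μM); A340 read at 37 °C.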
# [3] = Inhibition of Escherichia coli N5-CAIR synthetase by phosphate assay
# Procedure, shortened: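 E. coli enzyme in 50 mM HEPES pH 7.5, 20 mM KCl, 6.0 mM MgCl2, 100 μM ATP, diluted saturated NaHCO3. Compound at eight concentrations, 0.78–100 μM, with 50 μM AIR added, run 5 min at room temperature. Quenched with malachite green reagent, A600 read after at least 15 min. IC50 taken from Hill fit between enzyme + AIR and no-AIR controls.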
# [4] = Inhibition of Escherichia coli N5-CAIR synthetase using variable amount of ATP and fixed aminoimidazole ribonucleotide by ATPase assay
# Procedure, shortened: (§1)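 PK/LDH-coupled assay at 37 °C in HEPES pH 7.5, KCl, MgCl2, 0.2 mM NADH, 2.0 mM PEP, 1.0 mM NaHCO3. AIR fixed at 100 μM and ATP varied 5–250 μM. Inhibitor at 0–50 μM added with AIR to start the reaction. NADH loss followed at 340 nm, initial velocity over the first 2 min. Mode from Lineweaver-Burk plots, Ki from slope replots.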
# [5] = Inhibition of Escherichia coli N5-CAIR synthetase using variable amount of aminoimidazole ribonucleotide and fixed ATP by ATPase assay
# Procedure, shortened: as §1, with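 “NaHCO3. ATP” for “NaHCO3. AIR”, “at 1.1 mM” for “at 100 μM”, “and AIR” for “and ATP”, “loss read” for “loss followed”, “initial rate” for “initial velocity”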
# [6] = biological target: T1, Bifunctional phosphoribosylaminoimidazole carboxylase/phosphoribosylaminoimidazole succinocarboxamide synthetase (Homo sapiens) (UniProt P22234); experiment: Inhibition of human AIR carboxylase: SAICAR synthetase at 200 uM by coupled assay
# T1 sequence (whole entry): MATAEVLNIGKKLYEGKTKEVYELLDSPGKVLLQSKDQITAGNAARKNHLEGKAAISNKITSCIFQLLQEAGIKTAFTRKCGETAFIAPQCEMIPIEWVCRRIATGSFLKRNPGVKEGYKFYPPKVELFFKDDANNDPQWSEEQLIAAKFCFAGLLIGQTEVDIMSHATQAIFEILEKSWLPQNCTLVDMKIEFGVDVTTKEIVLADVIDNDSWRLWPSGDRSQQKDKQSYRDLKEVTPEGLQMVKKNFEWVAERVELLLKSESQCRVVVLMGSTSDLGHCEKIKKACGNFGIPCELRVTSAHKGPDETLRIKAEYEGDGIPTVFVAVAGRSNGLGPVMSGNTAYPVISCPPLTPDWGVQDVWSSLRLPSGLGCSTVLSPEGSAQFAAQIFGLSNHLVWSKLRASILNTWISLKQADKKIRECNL
# Procedure, shortened: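 Human bifunctional AIR carboxylase:SAICAR synthetase (>95% pure by SDS-PAGE); both activities measured together by coupled assay, as described for the chicken enzyme; compounds at 200 μM.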
# [7] = Chemical stability in aqueous solution assessed as compound decomposition after 45 mins; format: physicochemical; conditions: buffer, 0.75 h
Structure (SMILES),pIC50 [3],further results
Cc1nonc1NC1(O)C(=O)c2ccccc2C1=O,5.64,Stability [1]: Unstable; Ki [2]: Not Active
Cc1cc(NC2(O)C(=O)c3ccccc3C2=O)n(C)n1,5.11,–
CN1CCN(CN2C(=O)C(=O)c3ccccc32)CC1,4.43,–
COc1cscc1C(=O)NC1(O)C(=O)c2ccccc2C1=O,4.77,–
COc1cc(C(F)(F)F)c(C(=O)NC2(O)C(=O)c3ccccc3C2=O)cn1,4.77,–
CCOC(=O)C1CCN(CN2C(=O)C(=O)c3ccccc32)CC1,4.66,–
Cc1cc2nc3c(=O)[nH]c(=O)nc-3n(C[C@H](O)[C@H](O)[C@H](O)CO)c2cc1C,4.70,pKi [4]: 3.91; pKi [5]: 4.09; Activity [6]: inactive
O=C1C(=O)N(CN2CCN(CN3C(=O)C(=O)c4ccccc43)C2)c2ccccc21,4.16,–
Cc1nc(NC2(O)C(=O)c3ccccc3C2=O)cs1,5.25,Stability [7]: Unstable; Ki [2]: Not Active
CCN(CC)C(=O)CN1C(=O)C(=O)c2ccccc21,4.98,pKi [4]: 4.40; pKi [5]: 4.54; Activity [6]: inactive
O=C(NC1(O)C(=O)c2ccccc2C1=O)c1cccc2c1-c1ccccc1C2=O,5.06,–
O=C1Nc2ccc(OC(F)(F)F)cc2C1=O,4.72,–
O=C1C(=O)N(CN2CCOCC2)c2ccc(Br)cc21,4.64,–
CCOC(=O)c1noc(C)c1-c1csc(CS(=O)(=O)c2ccc(Cl)cc2)n1,5.00,pKi [4]: 4.37; pKi [5]: 4.21; Activity [6]: inactive

# From ChEMBL document CHEMBL1139237, “Identification of inhibitors of N5-carboxyaminoimidazole ribonucleotide synthetase by high-throughput screening” (Bioorg Med Chem, 2009)
